Assay results reported in ChEMBL document CHEMBL1240389, “In vitro and in vivo activities of the novel anticytomegalovirus compound AIC246” (Antimicrob Agents Chemother, 2010).
Active and inactive are the calls of the source. The rule behind the calls is not given here.

What was measured:
[1] = test system: Human betaherpesvirus 5; assay: Antiviral activity against 1 MOI human cytomegalovirus AD169 infected in NHDF after 7 days by GFP-based fluorescent reduction assay; format: functional, organism-based; conditions: Human betaherpesvirus 5, AD169, NHDF, 168 h
Summary of the method: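 NHDF cells (1.5 × 10⁴/well) infected with GFP-expressing HCMV AD169 at increasing MOI (0.003 to 1); after adsorption inoculum replaced, compound added in serial 3-fold dilutions, at least duplicate. 7 days at 37°C, medium swapped for PBS, GFP units read by CCD camera. EC₅₀ = 50% GFPU reduction versus no-drug virus control by nonlinear regression; at least triplicate experiments.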

[2] = test system: Human betaherpesvirus 5; assay: Antiviral activity against human cytomegalovirus RV-HG infected in NHDF after 7 days by GFP-based fluorescent reduction assay; format: functional, organism-based; conditions: Human betaherpesvirus 5, RV-HG, 168 h
Summary of the method: (§1)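 Incubated 7 days at 37°C, medium swapped for PBS, GFP units read by CCD-camera fluorescence imager. EC50/EC90 from % GFPU reduction versus untreated infected wells by nonlinear regression; at least triplicate experiments.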

[3] = test system: Human betaherpesvirus 5; assay: Antiviral activity against human cytomegalovirus Davis infected in NHDF assessed as inhibition of virus-induced cytopathic effect after 6 to 7 days by giemsa staining; format: functional, organism-based; conditions: Human betaherpesvirus 5, Davis
Summary of the method: (§2)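 NHDF cells (1 × 10⁴/well) mixed with cell-free virus (MOI 0.03) or with infected-cell suspension (MOI 0.001 to 0.002). Compound was added from DMSO stocks in 2-fold serial dilutions, final 250 to 0.00005 μM, in duplicates. Plates were incubated 6 to 7 days at 37°C or until 100% CPE in virus control, then fixed and stained with Giemsa/formalin and scored microscopically. EC₅₀ is 50% CPE inhibition versus untreated infected control.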

[4] = test system: Human betaherpesvirus 5; assay: Antiviral activity against human cytomegalovirus isolate 472 infected in NHDF assessed as inhibition of virus-induced cytopathic effect after 6 to 7 days by giemsa staining; format: functional, organism-based; conditions: Human betaherpesvirus 5, isolate 472, NHDF; summary of the method: as §2
[5] = test system: Human betaherpesvirus 5; assay: Antiviral activity against human cytomegalovirus infected in NHLF after 7 days by GFP-based fluorescent reduction assay; format: functional, organism-based; conditions: Human betaherpesvirus 5, 168 h
Summary of the method: (§3)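 Fibroblasts of the stated type (1.5 × 10⁴/well) infected with GFP-expressing recombinant AD169 (HCMV-GFP MOI 0.1 or RV-HG MOI 0.2 to 0.5). After adsorption the inoculum was replaced, with 3-fold serial compound dilutions at least in duplicate, and 7 days at 37°C. GFP units were read by CCD camera in PBS. EC₅₀ was derived from GFPU reduction versus untreated infected wells; at least triplicate runs.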

[6] = test system: Human betaherpesvirus 5; assay: Antiviral activity against human cytomegalovirus AD169 infected in NHDF assessed as inhibition of virus replication at 50 nM measured after 24 to 72 hrs of compound wash by fluorescence assay; format: functional, organism-based
[7] = test system: Human betaherpesvirus 5; assay: Antiviral activity against human cytomegalovirus isolate E16415S infected in NHDF assessed as inhibition of virus-induced cytopathic effect after 6 to 7 days by giemsa staining; format: functional, organism-based; conditions: Human betaherpesvirus 5, isolate E16415S
Summary of the method: (§4)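 Cell-associated virus (infected NHDF cells) used as inoculum, at MOI 0.001 to 0.002, mixed with uninfected NHDF (1 × 10⁴ to 3 × 10⁴ cells/well). Compound was added in 2-fold serial dilutions, final 250 to 0.00005 μM, in duplicates. Incubation was 6 to 7 days at 37°C, followed by Giemsa/formalin staining and visual CPE scoring. EC₅₀ is 50% CPE inhibition versus untreated infected control; at least two independent experiments.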

[8] = test system: Human betaherpesvirus 5; assay: Antiviral activity against human cytomegalovirus AD169 infected in NHDF assessed as inhibition of virus-induced cytopathic effect after 6 to 7 days by giemsa staining; format: functional, organism-based; conditions: Human betaherpesvirus 5, AD169, NHDF; summary of the method: as §2
[9] = test system: Human betaherpesvirus 5; assay: Antiviral activity against ganciclovir-resistant human cytomegalovirus isolate E17251S infected in NHDF assessed as inhibition of virus-induced cytopathic effect after 6 to 7 days by giemsa staining; format: functional, organism-based; conditions: Human betaherpesvirus 5, isolate E17251S; summary of the method: as §4
[10] = test system: Human betaherpesvirus 5; assay: Antiviral activity against 0.003 MOI human cytomegalovirus AD169 infected in NHDF after 7 days by GFP-based fluorescent reduction assay; format: functional, organism-based; conditions: Human betaherpesvirus 5, AD169, NHDF, 168 h
Summary of the method: (§5)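 NHDF cells (1.5 × 10⁴/well) infected with GFP-expressing HCMV AD169 at the stated MOI (range 0.003 to 1 tested). After adsorption the inoculum was replaced, and compound was added in 3-fold serial dilutions, each at least in duplicate. Cells were incubated 7 days at 37°C, then GFP units were read by CCD camera in PBS. EC₅₀ was taken as the % GFPU reduction versus no-drug control. At least triplicate experiments.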

[11] = test system: Human betaherpesvirus 5; assay: Antiviral activity against 0.01 MOI human cytomegalovirus AD169 infected in NHDF after 7 days by GFP-based fluorescent reduction assay; conditions: Human betaherpesvirus 5, AD169, NHDF, 168 h
[12] = test system: Human betaherpesvirus 5; assay: Antiviral activity against ganciclovir-resistant human cytomegalovirus isolate 1947R infected in NHDF assessed as inhibition of virus-induced cytopathic effect after 6 to 7 days by giemsa staining; format: functional, organism-based; conditions: Human betaherpesvirus 5, isolate 1947R; summary of the method: as §4
[13] = test system: Human herpesvirus 5 strain AD169; assay: Antiviral activity against ganciclovir-resistant human cytomegalovirus AD169 UL97 M460I infected in NHDF assessed as inhibition of virus-induced cytopathic effect after 6 to 7 days by giemsa staining; format: functional, organism-based; conditions: Human betaherpesvirus 5, UL97 M460I; summary of the method: as §2
[14] = test system: Human betaherpesvirus 5; assay: Antiviral activity against human cytomegalovirus infected in HEL299 cells after 7 days by GFP-based fluorescent reduction assay; format: functional, organism-based; conditions: Human betaherpesvirus 5, HEL 299, 168 h; summary of the method: as §3
[15] = test system: Human betaherpesvirus 5; assay: Antiviral activity against 0.03 MOI human cytomegalovirus AD169 infected in NHDF after 7 days by GFP-based fluorescent reduction assay; format: functional, organism-based; conditions: Human betaherpesvirus 5, AD169, NHDF, 168 h; summary of the method: as §5
[16] = test system: Human betaherpesvirus 5; assay: Antiviral activity against human cytomegalovirus AD169 infected in NHDF at 20 uM treated after 33 hrs postinfection measured after 7 days by GFP-based fluorescent reduction assay; format: functional, organism-based
[17] = test system: Human betaherpesvirus 5; assay: Antiviral activity against human cytomegalovirus infected in human HS27 cells after 7 days by GFP-based fluorescent reduction assay; format: functional, organism-based; conditions: Human betaherpesvirus 5, HS27, 168 h
Summary of the method: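 GFP reduction assay run in HS27 foreskin fibroblasts instead of NHDF, infected with AD169-GFP; compounds in 3-fold serial dilutions, 7 days at 37°C, GFP units read by camera-based fluorescence detector after PBS exchange. EC50 from % GFPU reduction versus drug-free infected control; at least triplicate experiments.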

[18] = test system: Human betaherpesvirus 5; assay: Antiviral activity against human cytomegalovirus AD169 infected in NHDF at 10 times EC50 treated postinfection and measured after 7 days by GFP-based fluorescent reduction assay
[19] = test system: Human betaherpesvirus 5; assay: Antiviral activity against human cytomegalovirus AD169 infected in NHDF assessed as inhibition of virus replication at 20 uM after 96 hrs by fluorescence assay; format: functional, organism-based
[20] = test system: Human betaherpesvirus 5; assay: Antiviral activity against human cytomegalovirus infected in NHDF after 7 days by GFP-based fluorescent reduction assay; format: functional, organism-based; conditions: Human betaherpesvirus 5, NHDF, 168 h; summary of the method: as §3
[21] = test system: Human betaherpesvirus 5; assay: Antiviral activity against 0.3 MOI human cytomegalovirus AD169 infected in NHDF after 7 days by GFP-based fluorescent reduction assay; format: functional, organism-based; conditions: Human betaherpesvirus 5, AD169, NHDF, 168 h; summary of the method: as §5
[22] = test system: Human betaherpesvirus 5; assay: Antiviral activity against 0.1 MOI human cytomegalovirus AD169 infected in NHDF after 7 days by GFP-based fluorescent reduction assay; format: functional, organism-based; conditions: Human betaherpesvirus 5, AD169, NHDF, 168 h; summary of the method: as §5
[23] = test system: Human betaherpesvirus 5; assay: Antiviral activity against human cytomegalovirus AD169 infected in NHDF after 7 days by GFP-based fluorescent reduction assay; format: functional, organism-based; conditions: Human betaherpesvirus 5, AD169, NHDF, 168 h; summary of the method: as §1
[24] = test system: Human betaherpesvirus 5; assay: Antiviral activity against human cytomegalovirus Davis xenograft mouse model assessed as reduction of viral load at 10 to 100 mg/kg, po QD for 9 days measured post last dose; format: functional, organism-based
Summary of the method: (§6)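 NOD SCID mice (18 to 25 g) implanted subcutaneously (dorsoscapular) with Gelfoam sponges seeded with 1 × 10⁶ NHDF cells infected with strain Davis (MOI 0.03), bFGF-treated. From 4 h post-transplant, dosed orally by gavage once daily for 9 days in 2% DMSO/0.5% methylcellulose-PBS, 10 ml/kg. Implants then collagenase-digested; recovered cells titrated by plaque assay on NHDF (PFU/ml).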

[25] = test system: Human betaherpesvirus 5; assay: Antiviral activity against human cytomegalovirus AD169 infected in NHDF assessed as inhibition of virus replication at 50 nM after 96 hrs by fluorescence assay; format: functional, organism-based
[26] = test system: Human betaherpesvirus 5; assay: Antiviral activity against human cytomegalovirus Davis xenograft mouse model assessed as reduction of viral load administered via oral gavage QD for 9 days measured post last dose; format: functional; conditions: Human betaherpesvirus 5, Davis, 216 h; summary of the method: as §6
[27] = test system: Human betaherpesvirus 5; assay: Antiviral activity against human cytomegalovirus infected in human MRC5 cells after 7 days by GFP-based fluorescent reduction assay; format: functional, organism-based; conditions: Human betaherpesvirus 5, MRC5, 168 h
Summary of the method: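 MRC5 fibroblasts (1.5 × 10⁴/well) infected with GFP-expressing HCMV AD169; inoculum removed after adsorption, compound in serial 3-fold dilutions, at least duplicate. 7 days at 37°C, then PBS and GFP units read by CCD camera. EC₅₀ = 50% GFPU reduction versus no-drug virus control by nonlinear regression; mean ± SD of independent experiments.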

[28] = test system: Human betaherpesvirus 5; assay: Antiviral activity against human cytomegalovirus isolate Se infected in NHDF assessed as inhibition of virus-induced cytopathic effect after 6 to 7 days by giemsa staining; format: functional, organism-based; conditions: Human betaherpesvirus 5, isolate Se; summary of the method: as §2
[29] = test system: Human betaherpesvirus 5; assay: Antiviral activity against human cytomegalovirus AD169 infected in NHDF at 50 nM treated after 57 hrs postinfection measured after 7 days by GFP-based fluorescent reduction assay; format: functional, organism-based
[30] = test system: Human betaherpesvirus 5; assay: Antiviral activity against human cytomegalovirus infected in human fibroblast assessed as decrease in infectious foci size at 50 nM after 5 days by DAPI staining; format: functional, organism-based
Summary of the method: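 Late-stage infected fibroblasts (strictly cell-associated clinical isolate) cocultured with excess uninfected fibroblasts for 5 days with or without 50 nM drug. Methanol-fixed; IE antigen detected by indirect immunofluorescence (mAb E13, Cy3 secondary), nuclei DAPI-counterstained. Quadruplicate; mean infected cells per focus counted.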

[31] = test system: Human betaherpesvirus 5; assay: Antiviral activity against human cytomegalovirus isolate Ba infected in NHDF assessed as inhibition of virus-induced cytopathic effect after 6 to 7 days by giemsa staining; format: functional, organism-based; conditions: Human betaherpesvirus 5, isolate Ba; summary of the method: as §2
[32] = test system: Human betaherpesvirus 5; assay: Antiviral activity against human cytomegalovirus isolate La infected in NHDF assessed as inhibition of virus-induced cytopathic effect after 6 to 7 days by giemsa staining; format: functional, organism-based; conditions: Human betaherpesvirus 5, isolate La; summary of the method: as §2

SMILES	EC50 [1] [nM]	EC50 [2] [nM]	EC90 [2] [nM]	EC50 [3] [nM]	EC50 [4] [nM]	EC50 [5] [nM]	Activity [6]	EC50 [7] [nM]	EC50 [8] [nM]	EC50 [9] [nM]	EC50 [10] [nM]	EC50 [11] [nM]	EC50 [12] [nM]	EC50 [13] [nM]	EC50 [14] [nM]	EC50 [15] [nM]	EC50 [17] [nM]	Activity [18]	EC50 [20] [nM]	EC50 [21] [nM]	further results
Nc1nc2c(ncn2COC(CO)CO)c(=O)[nH]1 [GANCICLOVIR]	5260	2330	18300	2700	5000	2070	Active	1100	4300	14000	990	680	15000	12000	2390	1740	320	Active	1910	6510	Activity [16]: Active; Activity [19]: Active; EC50 [22]: 2210 nM; EC50 [23]: 1730 nM; EC90 [23]: 10700 nM
COc1cccc(N2CCN(C3=Nc4c(F)cccc4[C@H](CC(=O)O)N3c3cc(C(F)(F)F)ccc3OC)CC2)c1 [LETERMOVIR]	4.2	4.9	7.1	4	1.8	5	Active	2.6	5	6.1	1.3	1.5	2.3	3.9	3.5	2.9	5.6	Active	3.5	3.6	inhibition [24]: Active; Activity [25]: Active; ED50 [26]: 3 mg/kg/day; ED90 [26]: 8 mg/kg/day; EC50 [27]: 4.5 nM; EC50 [28]: 3.1 nM; Activity [29]: inactive; Activity [30]: Active; EC50 [22]: 3.4 nM; EC50 [31]: 5.8 nM; EC50 [23]: 3.8 nM; EC90 [23]: 5.1 nM; EC50 [32]: 3.4 nM
CC(C)[C@H](N)C(=O)OCC(CO)OCn1cnc2c(=O)[nH]c(N)nc21 (stereo partly specified) [VALGANCICLOVIR]																					inhibition [24]: Active; ED50 [26]: 16 mg/kg/day; ED90 [26]: > 100 mg/kg/day
